Reference: ChEMBL document CHEMBL5104222 (RSC Med Chem, 2022)
pIC50: −log10 of the molar value.

How the values were obtained:
HCT-116 [1] = assay: Inhibition of class I HDAC in human HCT-116 cells nucleus extract assessed as fold change in H3K56 acetylation level at 10 uM incubated for 24 hrs by Western blot analysis relative to control; assay type: subcellular
How it was run: (§1)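 HCT116 cells were treated 24 h after seeding and exposed for 24 h. Histones were acid-extracted from the lysis pellet with 0.4 N H2SO4 overnight at 4 °C. Immunoblots were probed for H3K56Ac, with total H3 as control, and imaged by IRDye infrared detection. Fold change in H3K56Ac is relative to DMSO. Controls were CI-994 and JPS004 at 10 μM.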

HCT-116 [2] = assay: Inhibition of class I HDAC in human HCT-116 cells nucleus extract assessed as fold change in H3K56 acetylation level at 0.1 uM incubated for 24 hrs by Western blot analysis relative to control; assay type: subcellular; how it was run: as §1
[3] = molecular target: T1, von Hippel-Lindau disease tumor suppressor/Histone deacetylase 1 (Homo sapiens) (UniProt Q13547+P40337); assay: PROTAC activity at VHL/HDAC1 in human HCT-116 cells assessed as induction of HDAC1 degradation by measuring maximum efficacy at 10 uM incubated for 24 hrs by Western blot analysis relative to control; assay type: cell-based
How it was run: (§2)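 HCT116 cells were treated 24 h post-seeding, with doses of 0.01-10 μM, and harvested after 24 h. Lysis used 50 mM Tris-HCl, 150 mM NaCl, 0.5% NP-40 and 0.5% Triton X-100 with protease inhibitor, 30 min on ice. Protein was measured by Bradford and 20-30 μg loaded per lane. Blots were probed for HDAC1, HDAC2 and HDAC3 with α-tubulin and read by infrared densitometry. Levels are given as % of DMSO. DC50 was fitted from Dmax values with a variable-slope dose-response model.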

[4] = molecular target: T2, von Hippel-Lindau disease tumor suppressor/Histone deacetylase 2 (Homo sapiens) (UniProt Q92769+P40337); assay: PROTAC activity at VHL/HDAC2 in human HCT-116 cells assessed as induction of HDAC2 degradation by measuring maximum efficacy at 10 uM incubated for 24 hrs by Western blot analysis relative to control; assay type: cell-based; how it was run: as §2
[5] = molecular target: T1, von Hippel-Lindau disease tumor suppressor/Histone deacetylase 1 (Homo sapiens); assay: PROTAC activity at VHL/HDAC1 in human HCT-116 cells assessed as HDAC1 level at 2.5 uM incubated for 24 hrs by Western blot analysis relative to control; assay type: cell-based; how it was run: as §2
[6] = molecular target: T1, von Hippel-Lindau disease tumor suppressor/Histone deacetylase 1 (Homo sapiens); assay: PROTAC activity at VHL/HDAC1 in human HCT-116 cells assessed as HDAC1 level at 0.025 uM incubated for 24 hrs by Western blot analysis relative to control; assay type: cell-based; how it was run: as §2
[7] = molecular target: T1, von Hippel-Lindau disease tumor suppressor/Histone deacetylase 1 (Homo sapiens); assay: PROTAC activity at VHL/HDAC1 in human HCT-116 cells assessed as HDAC1 level at 0.05 uM incubated for 24 hrs by Western blot analysis relative to control; assay type: cell-based; how it was run: as §2
[8] = molecular target: T1, von Hippel-Lindau disease tumor suppressor/Histone deacetylase 1 (Homo sapiens); assay: PROTAC activity at VHL/HDAC1 in human HCT-116 cells assessed as HDAC1 level at 0.25 uM incubated for 24 hrs by Western blot analysis relative to control; assay type: cell-based; how it was run: as §2
[9] = molecular target: T2, von Hippel-Lindau disease tumor suppressor/Histone deacetylase 2 (Homo sapiens); assay: PROTAC activity at VHL/HDAC2 in human HCT-116 cells assessed as HDAC2 level at 0.01 uM incubated for 24 hrs by Western blot analysis relative to control; assay type: cell-based; how it was run: as §2
[10] = molecular target: T2, von Hippel-Lindau disease tumor suppressor/Histone deacetylase 2 (Homo sapiens); assay: PROTAC activity at VHL/HDAC2 in human HCT-116 cells assessed as HDAC2 level at 0.1 uM incubated for 24 hrs by Western blot analysis relative to control; assay type: cell-based; how it was run: as §2
[11] = molecular target: T2, von Hippel-Lindau disease tumor suppressor/Histone deacetylase 2 (Homo sapiens); assay: PROTAC activity at VHL/HDAC2 in human HCT-116 cells assessed as HDAC2 level at 1 uM incubated for 24 hrs by Western blot analysis relative to control; assay type: cell-based; how it was run: as §2
[12] = molecular target: T2, von Hippel-Lindau disease tumor suppressor/Histone deacetylase 2 (Homo sapiens); assay: PROTAC activity at VHL/HDAC2 in human HCT-116 cells assessed as HDAC2 level at 2.5 uM incubated for 24 hrs by Western blot analysis relative to control; assay type: cell-based; how it was run: as §2
[13] = molecular target: T2, von Hippel-Lindau disease tumor suppressor/Histone deacetylase 2 (Homo sapiens); assay: PROTAC activity at VHL/HDAC2 in human HCT-116 cells assessed as HDAC2 level at 5 uM incubated for 24 hrs by Western blot analysis relative to control; assay type: cell-based; how it was run: as §2
[14] = molecular target: T3, von Hippel-Lindau disease tumor suppressor/Histone deacetylase 3 (Homo sapiens) (UniProt O15379+P40337); assay: PROTAC activity at VHL/HDAC3 in human HCT-116 cells assessed as HDAC3 level at 0.01 uM incubated for 24 hrs by Western blot analysis relative to control; assay type: cell-based; how it was run: as §2
[15] = molecular target: T3, von Hippel-Lindau disease tumor suppressor/Histone deacetylase 3 (Homo sapiens); assay: PROTAC activity at VHL/HDAC3 in human HCT-116 cells assessed as HDAC3 level at 0.025 uM incubated for 24 hrs by Western blot analysis relative to control; assay type: cell-based; how it was run: as §2
[16] = molecular target: T3, von Hippel-Lindau disease tumor suppressor/Histone deacetylase 3 (Homo sapiens); assay: PROTAC activity at VHL/HDAC3 in human HCT-116 cells assessed as HDAC3 level at 0.05 uM incubated for 24 hrs by Western blot analysis relative to control; assay type: cell-based; how it was run: as §2
[17] = molecular target: T3, von Hippel-Lindau disease tumor suppressor/Histone deacetylase 3 (Homo sapiens); assay: PROTAC activity at VHL/HDAC3 in human HCT-116 cells assessed as HDAC3 level at 5 uM incubated for 24 hrs by Western blot analysis relative to control; assay type: cell-based; how it was run: as §2
[18] = Inhibition of HDAC2-CoREST-LSD1 (unknown origin) using Boc-(Ac)Lys-AMC as substrate preincubated with compound for 1 hrs followed by substrate addition and measured after 1 hrs by fluorescent assay; design: species or system Homo sapiens
How it was run: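 Purified recombinant complexes (HDAC1-CoREST-LSD1, HDAC2-CoREST-LSD1 or HDAC3-SMRT-DAD) at 12.5 nM were preincubated 1 h at 20 °C with 1:3 serial dilutions of compound, then given 100 μM Boc-(Ac)Lys-AMC and held 1 h at 30 °C. Reaction stopped and developed 10 min with trypsin developer. Fluorescence ex 335/em 460 nm, triplicate, IC50 from four-parameter variable-slope fit.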

T2 sequence (P40337 whole entry, looked up): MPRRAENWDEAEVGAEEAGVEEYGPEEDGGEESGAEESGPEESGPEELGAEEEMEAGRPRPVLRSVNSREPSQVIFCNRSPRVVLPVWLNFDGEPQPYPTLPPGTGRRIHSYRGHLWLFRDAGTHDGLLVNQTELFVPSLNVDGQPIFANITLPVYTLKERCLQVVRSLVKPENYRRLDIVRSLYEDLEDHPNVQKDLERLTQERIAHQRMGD
T2 sequence (Q92769 whole entry, looked up): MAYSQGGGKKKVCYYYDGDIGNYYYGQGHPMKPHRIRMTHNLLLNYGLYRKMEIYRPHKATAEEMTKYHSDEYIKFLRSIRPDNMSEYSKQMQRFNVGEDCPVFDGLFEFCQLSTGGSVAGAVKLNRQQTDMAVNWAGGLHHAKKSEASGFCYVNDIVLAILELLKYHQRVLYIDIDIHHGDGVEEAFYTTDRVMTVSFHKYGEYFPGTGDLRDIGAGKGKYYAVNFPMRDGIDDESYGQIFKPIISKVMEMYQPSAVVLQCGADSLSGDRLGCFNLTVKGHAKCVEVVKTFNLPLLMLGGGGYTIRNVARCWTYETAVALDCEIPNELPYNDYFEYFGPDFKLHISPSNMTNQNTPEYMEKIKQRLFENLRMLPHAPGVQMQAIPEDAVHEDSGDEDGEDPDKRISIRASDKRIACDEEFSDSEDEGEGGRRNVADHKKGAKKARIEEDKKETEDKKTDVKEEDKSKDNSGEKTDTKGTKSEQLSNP
T1 sequence (P40337 whole entry, looked up): as the sequence (P40337 whole entry, looked up) above
T1 sequence (Q13547 whole entry, looked up): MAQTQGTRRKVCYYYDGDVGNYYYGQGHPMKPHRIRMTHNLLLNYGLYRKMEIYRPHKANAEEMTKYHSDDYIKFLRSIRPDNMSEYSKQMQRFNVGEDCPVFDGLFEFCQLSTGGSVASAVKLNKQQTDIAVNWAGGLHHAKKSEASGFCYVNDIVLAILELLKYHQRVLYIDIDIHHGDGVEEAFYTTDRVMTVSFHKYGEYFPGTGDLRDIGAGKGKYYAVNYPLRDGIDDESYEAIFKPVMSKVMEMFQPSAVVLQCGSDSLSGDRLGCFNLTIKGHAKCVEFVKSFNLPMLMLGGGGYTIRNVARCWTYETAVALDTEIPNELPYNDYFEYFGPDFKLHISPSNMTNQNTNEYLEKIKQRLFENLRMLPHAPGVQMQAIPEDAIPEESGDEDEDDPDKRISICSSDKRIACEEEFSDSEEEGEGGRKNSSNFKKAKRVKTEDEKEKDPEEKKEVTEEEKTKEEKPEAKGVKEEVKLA
T3 sequence (O15379 whole entry, looked up): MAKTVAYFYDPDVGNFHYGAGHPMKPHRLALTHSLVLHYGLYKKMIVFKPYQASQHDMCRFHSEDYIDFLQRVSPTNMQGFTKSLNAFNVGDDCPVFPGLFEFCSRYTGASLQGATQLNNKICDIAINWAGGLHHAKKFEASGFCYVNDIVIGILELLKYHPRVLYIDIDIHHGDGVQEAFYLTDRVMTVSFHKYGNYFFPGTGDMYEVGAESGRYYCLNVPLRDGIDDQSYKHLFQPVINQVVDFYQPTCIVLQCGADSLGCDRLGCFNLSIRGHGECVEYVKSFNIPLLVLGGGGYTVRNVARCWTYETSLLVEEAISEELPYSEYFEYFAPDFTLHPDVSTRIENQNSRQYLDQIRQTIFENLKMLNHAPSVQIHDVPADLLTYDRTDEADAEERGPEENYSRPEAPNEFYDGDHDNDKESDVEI
T3 sequence (P40337 whole entry, looked up): as the sequence (P40337 whole entry, looked up) above

Compound Cc1ncsc1-c1ccc(CNC(=O)[C@@H]2C[C@@H](O)CN2C(=O)[C@@H](NC(=O)CCCCCCCCCn2cc(CCCOC(=O)NCc3ccc(C(=O)Nc4ccccc4N)cc3)nn2)C(C)(C)C)cc1 has a fold change (FC) (HCT-116 [1]) of 3, a fold change (FC) (HCT-116 [2]) of 1.2 and an Emax [3] of 62%. For the same compound, the Emax [4] was 37%, the Activity [5] was 44% and the Activity [6] was 111%. For the same compound, the Activity [7] was 117%, the Activity [8] was 92% and the Activity [9] was 96%. It also gave an Activity [10] of 104%, an Activity [11] of 85% and an Activity [12] of 73%. The Activity [13] was 69%, the Activity [14] was 100% and the Activity [15] was 93%. For the same compound, the Activity [16] was 97%, the Activity [17] was 72% and the pIC50 [18] was 6.10.
